Test results reported in ChEMBL document CHEMBL3994633, “Exploration of phenylpropanoic acids as agonists of the free fatty acid receptor 4 (FFA4): Identification of an orally efficacious FFA4 agonist” (Bioorg Med Chem Lett, 2017).

What was measured:
[1] = target: T1, Free fatty acid receptor 4 (Homo sapiens, UniProt Q5NUL3); assay: Agonist activity at human FFA4 receptor expressed in human U2OS cells co-expressing Galpha16 assessed as calcium mobilization by Fluo-4 dye based FLIPR assay; assay type: functional, cell-based
T1 sequence (Q5NUL3 whole entry): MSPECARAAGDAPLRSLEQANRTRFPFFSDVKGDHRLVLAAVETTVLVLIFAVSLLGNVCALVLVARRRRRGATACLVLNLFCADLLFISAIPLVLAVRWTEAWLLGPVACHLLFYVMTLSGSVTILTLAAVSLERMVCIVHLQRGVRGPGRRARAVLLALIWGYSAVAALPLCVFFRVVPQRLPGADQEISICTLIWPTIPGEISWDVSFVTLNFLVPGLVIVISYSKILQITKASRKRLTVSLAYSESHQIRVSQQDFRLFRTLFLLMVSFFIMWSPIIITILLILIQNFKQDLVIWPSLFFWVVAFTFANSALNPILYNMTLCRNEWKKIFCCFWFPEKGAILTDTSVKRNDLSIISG
Procedure, shortened: (§1)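 U2OS cells transiently expressing human FFA1 or FFA4. Agonism measured from a ten-point dose-response curve with FLIPR readout, giving EC50 (nM) and efficacy (% max response). Values are means of three experiments.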

[2] = target: T2, Free fatty acid receptor 1 (Homo sapiens, UniProt O14842); assay: Agonist activity at human FFA1 receptor expressed in human U2OS cells co-expressing Galpha16 assessed as calcium mobilization by Fluo-4 dye based FLIPR assay; assay type: functional, cell-based; procedure, shortened: as §1
T2 sequence (O14842 whole entry): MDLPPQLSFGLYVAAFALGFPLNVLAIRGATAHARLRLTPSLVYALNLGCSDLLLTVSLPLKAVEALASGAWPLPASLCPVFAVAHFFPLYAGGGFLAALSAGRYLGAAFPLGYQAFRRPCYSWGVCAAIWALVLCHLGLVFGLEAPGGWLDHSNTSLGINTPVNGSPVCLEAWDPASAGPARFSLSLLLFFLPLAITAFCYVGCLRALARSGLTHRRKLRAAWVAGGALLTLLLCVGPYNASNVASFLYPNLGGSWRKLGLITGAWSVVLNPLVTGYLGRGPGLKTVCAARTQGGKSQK

[3] = target: T3, Free fatty acid receptor 4 (Homo sapiens) (UniProt Q5NUL3); assay: Agonist activity at human FFA4 receptor expressed in human U2OS cells co-expressing Galpha16 assessed as calcium mobilization by Fluo-4 dye based FLIPR assay relative to GSK137647A; assay type: functional, cell-based; procedure, shortened: as §1
T3 sequence (whole entry): T1 sequence (Q5NUL3 whole entry)

[4] = target: T2, Free fatty acid receptor 1; assay: Agonist activity at human FFA1 receptor expressed in human U2OS cells co-expressing Galpha16 assessed as calcium mobilization by Fluo-4 dye based FLIPR assay relative to GSK137647A; assay type: functional, cell-based; procedure, shortened: as §1
[5] = organism: Homo sapiens; assay: Selectivity ratio of EC50 for human FFA4 receptor expressed in human U2OS cells co-expressing Galpha16 to EC50 for human FFA1 receptor expressed in human U2OS cells co-expressing Galpha16; assay type: cell-based
[6] = organism: Homo sapiens; assay: Selectivity ratio of EC50 for human FFA1 receptor expressed in human U2OS cells co-expressing Galpha16 to EC50 for human FFA4 receptor expressed in human U2OS cells co-expressing Galpha16; assay type: cell-based
[7] = Clearance in C57BL/6J mouse at 3 mg/kg, iv; assay type: ADME, organism-based; settings: in vivo
Procedure, shortened: (§2)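 C57BL/6J mice (n = 2) dosed intravenously at 3 or 4.2 mg/kg. Clearance (mL/min/kg) and AUC (hr*ng/mL) derived from plasma concentrations.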

[8] = AUC in C57BL/6J mouse at 3 mg/kg, iv; assay type: ADME, organism-based; settings: in vivo; procedure, shortened: as §2
[9] = Cmax in C57BL/6J mouse at 10 mg/kg, po; assay type: ADME, organism-based; set-up: dose 10 mg/kg, route oral; settings: in vivo
Procedure, shortened: (§3)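 C57BL/6J mice (n = 2), single oral dose of 10 mg/kg given as a suspension in 0.5% HMPC: 0.1% Tween. Plasma Cmax and AUC (hr*ng/mL) measured; %F calculated against the IV leg.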

[10] = AUC in C57BL/6J mouse at 10 mg/kg, po; assay type: ADME, organism-based; settings: in vivo; procedure, shortened: as §3
[11] = Oral bioavailability in C57BL/6J mouse at 10 mg/kg; assay type: ADME, organism-based; settings: in vivo; procedure, shortened: as §3
[12] = Tmax in C57BL/6J mouse at 10 mg/kg, po; assay type: ADME, organism-based; settings: in vivo
[13] = Volume of distribution at steady state in C57BL/6J mouse at 3 mg/kg, iv or 10 mg/kg, po; assay type: ADME, organism-based; settings: in vivo, read-out: Vdss
[14] = Protein binding in human plasma; assay type: ADME, cell-free; settings: read-out: PPB

Row | Structure (SMILES) | EC50 [1] [µM] | EC50 ([2]; read-out: EC50) [µM] | %max [3] [%] | %max [4] [%] | further results
1 | Cc1ccc(Br)c(COc2ccc(CCC(=O)O)cc2C)c1 | 0.053 | > 30 | 118 | – | –
2 | Cc1cc(OCc2ccccc2SC(F)(F)F)ccc1CCC(=O)O | 0.722 | 1.54 | 90 | 108 | –
3 | O=C(O)CCc1ccc(OCc2cccc(Oc3ccccc3)c2)cc1 | 0.968 | – | 85 | 106 | Ratio EC50 [5]: 17
4 | Cc1cc(CCC(=O)O)ccc1OCc1cccc(C(F)(F)F)c1 | 0.898 | > 30 | 117 | – | –
5 | O=C(O)CCc1ccc(OCc2ccccc2SC(F)(F)F)cc1 | 0.681 | 1.42 | 105 | 74 to 77 | Ratio EC50 [6]: 2
6 | Cc1cc(CCC(=O)O)cc(C)c1OCc1ccccc1SC(F)(F)F | 0.66 | 21.8 | 102 | 115 | –
7 | Cc1cc(CCC(=O)O)ccc1OCc1ccccc1Cl | 0.972 | 11.6 | 130 | 80 | –
8 | O=C(O)COc1ccc(OCc2ccccc2SC(F)(F)F)cc1 | 9.98 | > 30 | 85 | – | –
9 | CC(C)Cc1cc(CCC(=O)O)ccc1OCc1ccccc1SC(F)(F)F | 9.66 | > 30 | 161 | – | –
10 | Cc1cc(CCC(=O)O)ccc1OCc1ccccc1C(F)(F)F | 0.531 | 8.6 | 103 | 95 | –
11 | Cc1cc(CCC(=O)O)ccc1OCc1cccc(Oc2ccccc2)c1 | 0.556 | 3.84 | 95 | 90 | –
12 | Cc1cc(CCC(=O)O)ccc1OCc1cccc(Cl)c1 | 0.362 | 10.3 | 104 | 60 | –
13 | O=C(O)CCc1ccc(OCc2ccccc2SC(F)(F)F)c2ccccc12 | 2.29 | > 30 | 105 | – | –
14 | O=C(O)CC(O)c1ccc(OCc2ccccc2SC(F)(F)F)cc1 (centres undefined) | > 30 | – | – | – | –
15 | Cc1cccc(COc2ccc(CCC(=O)O)cc2C)c1 | 0.275 | > 30 | 100 | – | clearance [7]: 12 mL/min/kg; AUC [8]: 4100 ng·h/mL; Cmax [9]: 3080 ng/mL; AUC [10]: 5350 ng·h/mL; bioavailability [11]: 39%; Tmax [12]: 15 to 30 min; Vd [13]: < 2 L/kg; fraction unbound [14]: < 0.01
16 | O=C(O)CCc1ccc(OCc2ccccc2SC(F)(F)F)c(CO)c1 | 5.91 | > 30 | 53 | – | –
17 | Cc1cc(CCC(=O)O)ccc1OCc1ccccc1OC(C)C | 0.271 | > 30 | 118 | – | –
18 | Cc1cc(C)cc(COc2ccc(CCC(=O)O)cc2C)c1 | 0.06 | 3.78 | 66 | 97 | clearance [7]: 35 mL/min/kg; AUC [8]: 1420 ng·h/mL; Cmax [9]: 2630 ng/mL; AUC [10]: 2600 ng·h/mL; bioavailability [11]: 55%; Tmax [12]: 15 to 30 min; Vd [13]: < 2 L/kg; fraction unbound [14]: < 0.01
19 | Cc1cc(CCC(=O)O)ccc1OCc1ccccc1 | 0.75 | > 30 | 83 | – | –
20 | Cc1cc(COc2ccc(CCC(=O)O)cc2C)cc(Oc2ccccc2)c1 | 0.04 | 1.63 | 97 | 85 | –
21 | Cc1cc(CCC(=O)O)ccc1OCc1ccccc1Br | 0.236 | > 30 | 116 | – | –
22 | CC(CC(=O)O)c1ccc(OCc2ccccc2SC(F)(F)F)cc1 (centres undefined) | 11.4 | 13.1 | – | 109 | –
23 | Cc1ccc(OC(C)C)c(COc2ccc(CCC(=O)O)cc2C)c1 | 0.172 | 19.6 | 106 | 154 | –
24 | Cc1cc(CCC(=O)O)ccc1OCc1cc(C(F)(F)F)ccc1O | 10 | – | 78 | – | –
25 | Cc1cc(COc2ccc(CCC(=O)O)cc2C)cc(OC(C)C)c1 | 0.06 | > 30 | 112 | – | clearance [7]: 43 mL/min/kg; AUC [8]: 1170 ng·h/mL; Cmax [9]: 687 ng/mL; AUC [10]: 767 ng·h/mL; bioavailability [11]: 20%; Tmax [12]: 15 to 30 min; Vd [13]: < 2 L/kg; fraction unbound [14]: < 0.01
26 | Cc1cc(CCC(=O)O)ccc1OCc1ccccc1SC(F)(F)F | 0.201 | 8.51 | 108 | 81 | –
27 | COc1cc(CCC(=O)O)ccc1OCc1ccccc1SC(F)(F)F | 1.99 | > 30 | 110 | – | –
28 | Cc1c(CCC(=O)O)ccc(OCc2ccccc2SC(F)(F)F)c1C | 0.304 | > 30 | 77 | – | –
29 | Cc1ccc(Cl)c(COc2ccc(CCC(=O)O)cc2C)c1 | 0.188 | 18.1 | 115 | 243 | clearance [7]: 18 mL/min/kg; AUC [8]: 2860 ng·h/mL; Cmax [9]: 3030 ng/mL; AUC [10]: 4400 ng·h/mL; bioavailability [11]: 46%; Tmax [12]: 15 to 30 min; Vd [13]: < 2 L/kg; fraction unbound [14]: < 0.01
30 | O=C(O)CCc1ccc(OCc2ccccc2SC(F)(F)F)c(Cl)c1 | 0.108 | > 10 | 80 | – | EC50 ([2]; read-out: pEC50 (converted)): > 31.6 µM
